From ChEMBL document CHEMBL3414425, “Synthesis and biological evaluation of new imidazo[2,1-b][1,3,4]thiadiazole-benzimidazole derivatives” (Eur J Med Chem, 2015)
Converted amounts (≈) assume the structure as drawn. The source made the active and inactive calls. The calls are words filed in the database; no cut-off is given here.

Legend:
Candida albicans [1] = test: Antifungal activity against Candida albicans at 1 mg/ml incubated for 3 days; format: functional; conditions: for zone of inhibition at 1000 µg/mL: 72 h, read-out: IZ
Outline: (§1)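 Well plate method on potato dextrose agar. Fungal stock suspended in distilled water with Tween 80 and swabbed over plates. Samples in DMSO at 1 and 0.5 mg/mL added to wells, incubated 25 °C for 3 days, then scored for inhibition zones; fluconazole standard.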

[2] = tested on: Chrysosporium keratinophilum; test: Antifungal activity against Chrysosporium keratinophilum at 1 mg/ml incubated for 3 days; format: functional; conditions: for zone of inhibition at 1000 µg/mL: 72 h, read-out: IZ; outline: as §1
Escherichia coli [3] = test: Antibacterial activity against Escherichia coli at 1 mg/ml incubated for 18 hrs by well plate technique; format: functional; conditions: for zone of inhibition at 1000 µg/mL: read-out: DIZ
Outline: (§2)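 Bacteria kept on nutrient agar at 37 °C, grown statically in nutrient broth (start ~10-100 cfu/mL) at 37 °C for 18-24 h. Suspensions diluted in saline and spread on nutrient agar, then wells cut with a cork borer. Compound in DMSO at 1 or 0.5 mg/mL added to wells, 37 °C, 18 h. Inhibition zone diameter measured minus DMSO value; triplicate; streptomycin standard.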

Aspergillus flavus [4] = test: Antifungal activity against Aspergillus flavus at 0.5 mg/ml incubated for 3 days; format: functional; conditions: for zone of inhibition at 500 µg/mL: 72 h, read-out: IZ; outline: as §1
[5] = Cytotoxicity against African green monkey Vero cells assessed as growth inhibition at 62.5 ug/ml after 72 hrs by MTT assay; format: cell-based; conditions: chlorocebus sabaeus, read-out: GI
Outline: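 Vero cells grown in MEM + 10% FBS at 37 °C, 5% CO2. Seeded ~10,000 cells/well, 24 h to a partial monolayer. Compounds in DMSO diluted in MEM + 2% FBS (1 mg/ml stock, two-fold dilutions) for 72 h. MTT 3 h, formazan dissolved in propanol, A540. % inhibition = 100 − (mean OD test/mean OD control × 100).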

Candida albicans [6] = test: Antifungal activity against Candida albicans at 0.5 mg/ml incubated for 3 days; format: functional; conditions: for zone of inhibition at 500 µg/mL: 72 h, read-out: IZ; outline: as §1
[7] = tested on: Mycobacterium tuberculosis; test: Antitubercular activity against Mycobacterium tuberculosis H37Rv ATCC 27294/XDR-TB incubated for 28 days by agar dilution method; format: functional; conditions: 672 h
Outline: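 Agar dilution: two-fold dilutions in Middlebrook 7H11 agar with OADC. Inoculum from fresh 7H11/OADC slants adjusted to 1 mg/mL wet weight in 0.05% Tween 80 saline, diluted 10^-2 (~10⁷ cfu/mL); 5 µL spotted per tube. Incubated 37 °C; MIC, lowest concentration fully inhibiting growth, read after 28 days, in triplicate.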

[8] = tested on: Chrysosporium keratinophilum; test: Antifungal activity against Chrysosporium keratinophilum at 0.5 mg/ml incubated for 3 days; format: functional; conditions: for zone of inhibition at 500 µg/mL: 72 h, read-out: IZ; outline: as §1
Staphylococcus aureus [9] = test: Antibacterial activity against Staphylococcus aureus at 1 mg/ml incubated for 18 hrs by well plate technique; format: functional; conditions: for zone of inhibition at 1000 µg/mL: read-out: DIZ; outline: as §2
Staphylococcus aureus [10] = test: Antibacterial activity against Staphylococcus aureus at 0.5 mg/ml incubated for 18 hrs by well plate technique; format: functional; conditions: for zone of inhibition at 500 µg/mL: read-out: DIZ; outline: as §2
Salmonella typhi [11] = test: Antibacterial activity against Salmonella typhi at 0.5 mg/ml incubated for 18 hrs by well plate technique; format: functional; conditions: for diameter of the inhibition zone (DIZ): Salmonella enterica subsp. enterica serovar Typhi; for zone of inhibition at 500 µg/mL: Salmonella enterica, read-out: DIZ
Outline: (§3)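 Well diffusion on nutrient agar; strains kept on nutrient agar at 37 °C, grown statically in nutrient broth 18-24 h at 37 °C, diluted in saline, 0.1 ml spread per plate. Compounds in DMSO at 1 and 0.5 mg/mL added to cork-bored wells; 18 h at 37 °C. Inhibition zone diameter measured, DMSO value subtracted; triplicate; streptomycin reference.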

Salmonella typhi [12] = test: Antibacterial activity against Salmonella typhi at 1 mg/ml incubated for 18 hrs by well plate technique; format: functional, Salmonella enterica subsp. enterica serovar Typhi; conditions: for zone of inhibition at 1000 µg/mL: Salmonella enterica, read-out: DIZ; for diameter of the inhibition zone (DIZ): Salmonella enterica subsp. enterica serovar Typhi; outline: as §3
Pseudomonas aeruginosa [13] = test: Antibacterial activity against Pseudomonas aeruginosa at 1 mg/ml incubated for 18 hrs by well plate technique; format: functional; conditions: for zone of inhibition at 1000 µg/mL: read-out: DIZ; outline: as §2
[14] = Antioxidant activity assessed as DPPH radical scavenging activity incubated for 10 mins by UV-visible spectrometry; format: physicochemical
Outline: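 DPPH free-radical scavenging; absorbance read at 517 nm against a methanol blank. % scavenging = (A control − A sample)/A control × 100.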

Pseudomonas aeruginosa [15] = test: Antibacterial activity against Pseudomonas aeruginosa at 0.5 mg/ml incubated for 18 hrs by well plate technique; format: functional; conditions: for zone of inhibition at 500 µg/mL: read-out: DIZ; outline: as §2
Escherichia coli [16] = test: Antibacterial activity against Escherichia coli at 0.5 mg/ml incubated for 18 hrs by well plate technique; format: functional; conditions: for zone of inhibition at 500 µg/mL: read-out: DIZ; outline: as §2
Aspergillus flavus [17] = test: Antifungal activity against Aspergillus flavus at 1 mg/ml incubated for 3 days; format: functional; conditions: for zone of inhibition at 1000 µg/mL: 72 h, read-out: IZ; outline: as §1

Structure (SMILES) | inhibition zone (IZ) (Candida albicans [1]) | inhibition zone (IZ) [2] | zone of inhibition at 1000 µg/mL (Escherichia coli [3]) [mm] | inhibition zone (IZ) (Aspergillus flavus [4]) | inhibition zone (IZ) (Candida albicans [6]) | MIC [7] [µg/mL] | inhibition zone (IZ) [8] | zone of inhibition at 1000 µg/mL (Staphylococcus aureus [9]) [mm] | zone of inhibition at 500 µg/mL (Staphylococcus aureus [10]) [mm] | zone of inhibition at 1000 µg/mL (Salmonella typhi [12]) [mm] | zone of inhibition at 1000 µg/mL (Pseudomonas aeruginosa [13]) [mm] | inhibition (INH) [14] [%] | zone of inhibition at 500 µg/mL (Pseudomonas aeruginosa [15]) [mm] | zone of inhibition at 500 µg/mL (Escherichia coli [16]) [mm] | inhibition zone (IZ) (Aspergillus flavus [17]) | zone of inhibition at 1000 µg/mL (Candida albicans [1]) [mm] | zone of inhibition at 1000 µg/mL [2] [mm] | zone of inhibition at 500 µg/mL (Aspergillus flavus [4]) [mm] | zone of inhibition at 500 µg/mL (Salmonella typhi [11]) [mm] | zone of inhibition at 1000 µg/mL (Aspergillus flavus [17]) [mm] | other results
Cc1ccc(-c2nc3sc(C)nn3c2-c2nc3ccccc3[nH]2)cc1 | inactive | inactive | 5 | inactive | inactive | 3.12 (≈ 9.05 µM) | inactive | 5 | 3 | 6 | 3 | 28.6 | 2 | 2 | inactive |  |  |  |  |  | inhibition at 72 h, 62.5 ug/ml [5]: 5.03%; diameter of the inhibition zone (DIZ) (Salmonella typhi [11]): inactive
Cc1nn2c(-c3nc4cc(Cl)ccc4[nH]3)c(-c3ccc(F)cc3)nc2s1 |  |  | 11 |  |  | 25 (≈ 65.1 µM) |  | 9 | 6 | 10 | 13 | 39.5 | 10 | 8 |  | 9 | 8 | 5 | 7 | 7 | zone of inhibition at 500 µg/mL (Candida albicans [6]): 7 mm; zone of inhibition at 500 µg/mL [8]: 6 mm
COc1ccc(-c2nc3sc(-c4ccccc4)nn3c2-c2nc3cc([N+](=O)[O-])ccc3[nH]2)cc1 |  |  | 4 |  | inactive | 50 (≈ 107 µM) |  | 4 | 2 | 6 | 5 | 23.4 | 3 | 3 |  | 3 | 4 | 1 | 3 | 3 | zone of inhibition at 500 µg/mL [8]: 2 mm
Cc1ccc(-c2nc3sc(C)nn3c2-c2nc3cc([N+](=O)[O-])ccc3[nH]2)cc1 | inactive | inactive |  | inactive | inactive | 50 (≈ 128 µM) | inactive |  |  |  |  | 28.9 |  |  | inactive |  |  |  |  |  | diameter of the inhibition zone (DIZ) (Escherichia coli [3]): inactive; diameter of the inhibition zone (DIZ) (Staphylococcus aureus [9]): inactive; diameter of the inhibition zone (DIZ) (Staphylococcus aureus [10]): inactive; diameter of the inhibition zone (DIZ) (Salmonella typhi [11]): inactive; diameter of the inhibition zone (DIZ) (Salmonella typhi [12]): inactive; diameter of the inhibition zone (DIZ) (Pseudomonas aeruginosa [13]): inactive; diameter of the inhibition zone (DIZ) (Pseudomonas aeruginosa [15]): inactive; diameter of the inhibition zone (DIZ) (Escherichia coli [16]): inactive
COc1ccc(-c2nc3sc(-c4ccc(F)cc4)nn3c2-c2nc3cc(Cl)ccc3[nH]2)cc1 |  |  | 5 |  |  | 50 (≈ 105 µM) |  | 4 | 1 | 3 | 2 | 38.6 | 1 | 1 |  | 5 | 4 | 2 | 0 | 4 | zone of inhibition at 500 µg/mL (Candida albicans [6]): 2 mm; zone of inhibition at 500 µg/mL [8]: 1 mm
COc1ccc(-c2nc3sc(-c4ccc(F)cc4)nn3c2-c2nc3cc([N+](=O)[O-])ccc3[nH]2)cc1 |  |  | 5 |  |  | 12.5 (≈ 25.7 µM) |  | 5 | 3 | 4 | 6 | 30.8 | 3 | 3 |  | 5 | 4 | 3 | 3 | 5 | zone of inhibition at 500 µg/mL (Candida albicans [6]): 2 mm; zone of inhibition at 500 µg/mL [8]: 2 mm
Cc1nn2c(-c3nc4cc([N+](=O)[O-])ccc4[nH]3)c(-c3ccc(F)cc3)nc2s1 | inactive | inactive | 4 | inactive | inactive | 50 (≈ 127 µM) | inactive | 3 | 2 | 2 | 1 | 25.9 | 3 | 2 | inactive |  |  |  | 1 |  | 
Cc1nn2c(-c3nc4ccccc4[nH]3)c(-c3ccc(Cl)cc3)nc2s1 |  |  | 4 |  |  | 25 (≈ 68.3 µM) |  | 4 | 3 | 3 | 5 | 28.8 | 3 | 3 |  | 6 | 7 | 5 | 1 | 6 | zone of inhibition at 500 µg/mL (Candida albicans [6]): 4 mm; zone of inhibition at 500 µg/mL [8]: 6 mm
COc1ccc(-c2nc3sc(-c4ccc(Cl)cc4)nn3c2-c2nc3ccccc3[nH]2)cc1 | inactive | inactive | 3 | inactive | inactive | 12.5 (≈ 27.3 µM) | inactive | 3 | 2 | 3 | 2 | 20.9 | 1 | 1 | inactive |  |  |  | 1 |  | 
Cc1ccc(-c2nn3c(-c4nc5cc([N+](=O)[O-])ccc5[nH]4)c(-c4ccc(Cl)cc4)nc3s2)cc1 | inactive | inactive |  | inactive | inactive | 12.5 (≈ 25.7 µM) | inactive |  |  |  |  | 21.8 |  |  | inactive |  |  |  |  |  | diameter of the inhibition zone (DIZ) (Escherichia coli [3]): inactive; diameter of the inhibition zone (DIZ) (Staphylococcus aureus [9]): inactive; diameter of the inhibition zone (DIZ) (Staphylococcus aureus [10]): inactive; diameter of the inhibition zone (DIZ) (Salmonella typhi [11]): inactive; diameter of the inhibition zone (DIZ) (Salmonella typhi [12]): inactive; diameter of the inhibition zone (DIZ) (Pseudomonas aeruginosa [13]): inactive; diameter of the inhibition zone (DIZ) (Pseudomonas aeruginosa [15]): inactive; diameter of the inhibition zone (DIZ) (Escherichia coli [16]): inactive
Cc1ccc(-c2nc3sc(C)nn3c2-c2nc3cc(Cl)ccc3[nH]2)cc1 |  |  | 8 |  |  | 50 (≈ 132 µM) | inactive | 10 | 7 | 8 | 9 | 30.6 | 6 | 5 |  | 4 | 2 | 1 | 7 | 3 | zone of inhibition at 500 µg/mL (Candida albicans [6]): 1 mm
